Test results reported in ChEMBL document CHEMBL4261611, “Identification of steroidal derivatives inhibiting the transformations of allopregnanolone and estradiol by 17β-hydroxysteroid dehydrogenase type 10” (Bioorg Med Chem Lett, 2018).
Calls of active or inactive are those of the source. The rule behind the calls is not given here.

Experiments:
[1] = Blood-brain transfer coefficient in mouse administered via perfusion; assay type: ADME, tissue-based; settings: in vivo, other
[2] = target: T1, 3-hydroxyacyl-CoA dehydrogenase type-2 (Mus musculus) (UniProt O08756); test: Inhibition of recombinant mouse full-length 17beta-HSD10 (2 to 261 residues) assessed as reduction in transformation of [3H]-ALLOP to 5alpha-DHP at 100 uM after 48 hrs in presence of 1 mM NAD+ cofactor by liquid scintillation counting method relative to control
T1 sequence (whole entry): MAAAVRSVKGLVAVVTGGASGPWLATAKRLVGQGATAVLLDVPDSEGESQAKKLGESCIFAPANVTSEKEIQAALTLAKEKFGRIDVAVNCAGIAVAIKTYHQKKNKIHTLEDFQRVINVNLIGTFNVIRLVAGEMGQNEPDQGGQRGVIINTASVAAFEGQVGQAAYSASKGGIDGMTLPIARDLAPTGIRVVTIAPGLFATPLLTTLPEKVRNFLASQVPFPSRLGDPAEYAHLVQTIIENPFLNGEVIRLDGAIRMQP
Procedure, shortened: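 Screen at 100 μM inhibitor, 48 h, with 400 ng/mL purified enzyme, 1 mM NAD⁺ and 1 μM [³H]-ALLOP/ALLOP (1:99). ALLOP-to-5α-DHP conversion was expressed as % inhibition versus the no-inhibitor transformation. Results are mean ± SEM.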

[3] = target: T1, 3-hydroxyacyl-CoA dehydrogenase type-2 (Mus musculus); test: Inhibition of recombinant mouse full-length 17beta-HSD10 (2 to 261 residues) assessed as reduction in transformation of [14C]-E2 to E1 at 100 uM after 48 hrs in presence of 1 mM NAD+ cofactor by liquid scintillation counting method
[4] = target: T1, 3-hydroxyacyl-CoA dehydrogenase type-2 (Mus musculus); test: Inhibition of recombinant mouse full-length 17beta-HSD10 (2 to 261 residues) assessed as reduction in transformation of [14C]-E2 to E1 at 300 uM after 48 hrs in presence of 1 mM NAD+ cofactor by liquid scintillation counting method relative to control
Procedure, shortened: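 Single-concentration screen at 300 μM inhibitor. Purified 17β-HSD10 (400 ng/mL), 1 mM NAD⁺, 1 μM [¹⁴C]-E2/E2 (1:9), 48 h incubation. E2-to-E1 conversion was measured and inhibition expressed relative to uninhibited transformation. Results are mean ± SEM.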

[5] = Octanol/water partition co-efficient, log P of the compound; assay type: physicochemical
Procedure, shortened: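 Octanol/water partition coefficient calculated in silico, not measured.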

[6] = target: T2, 3-hydroxyacyl-CoA dehydrogenase type-2 (Mus musculus, UniProt O08756); test: Inhibition of recombinant mouse full-length 17beta-HSD10 (2 to 261 residues) assessed as reduction in transformation of [3H]-ALLOP to 5alpha-DHP after 48 hrs in presence of 1 mM NAD+ cofactor by liquid scintillation counting method
T2 sequence (O08756 whole entry): T1 sequence (whole entry)
Procedure, shortened: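 Purified 17β-HSD10 (400 ng/mL), 1 mM NAD⁺, 1 μM [³H]-ALLOP/ALLOP (1:99), 48 h incubation. Oxidation to 5α-DHP was measured over a range of inhibitor concentrations to build inhibition curves and estimate IC50. Results are mean ± SEM.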

[7] = target: T2, 3-hydroxyacyl-CoA dehydrogenase type-2; test: Inhibition of recombinant mouse full-length 17beta-HSD10 (2 to 261 residues) assessed as reduction in transformation of [14C]-E2 to E1 after 48 hrs in presence of 1 mM NAD+ cofactor by liquid scintillation counting method
Procedure, shortened: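 Purified 17β-HSD10 at 400 ng/mL with 1 mM NAD⁺ and substrate [¹⁴C]-E2/E2 (1:9) at 1 μM total, incubated 48 h. E2-to-E1 oxidation was followed with radiolabel. Percent inhibition over a dose range was used for dose-response curves and IC50 estimation. Results are mean ± SEM.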

[8] = Effect on mouse brain penetration assessed as [14C]-sucrose uptake administered via perfusion; assay type: ADME, tissue-based; settings: in vivo
[9] = Solubility of the compound at 600 to 1000 uM; assay type: physicochemical

SMILES: CN1C(=O)CN=C(c2ccccc2)c2cc(Cl)ccc21 [DIAZEPAM]
- Kin [1]: 50 to 60 µL/s/g

SMILES: C[C@]12CC[C@](O)(CN3CCN(C(=O)c4ccc(-c5ccccc5)cc4)CC3)C[C@@H]1CC[C@@H]1[C@@H]2CC[C@]2(C)C(=O)CC[C@@H]12
- inhibition [2]: 19.3%
- inhibition [3]: inactive
- inhibition [4]: 29.4%
- logP [5]: 5.3

SMILES: C[C@]12CC[C@](O)(CN3CCN(Cc4cnc5ccccc5c4)CC3)C[C@@H]1CC[C@@H]1[C@@H]2CC[C@]2(C)C(=O)CC[C@@H]12
- inhibition [2]: 15.2%
- inhibition [3]: inactive
- inhibition [4]: 36.1%
- logP [5]: 4.58

SMILES: COc1cc(CN2CCN(C[C@@]3(O)CC[C@@]4(C)[C@@H](CC[C@@H]5[C@@H]4CC[C@]4(C)C(=O)CC[C@@H]54)C3)CC2)ccc1C
- inhibition [2]: 12.5%
- inhibition [3]: inactive
- inhibition [4]: 31%
- logP [5]: 4.72

SMILES: COc1cccc(CN2CCN(C[C@@]3(O)CC[C@@]4(C)[C@@H](CC[C@@H]5[C@@H]4CC[C@]4(C)[C@H](O)CC[C@@H]54)C3)CC2)c1
- inhibition [2]: 41.7%
- IC50 [6]: 235 µM
- inhibition [3]: inactive
- inhibition [4]: 31.7%
- IC50 [7]: 610 µM
- logP [5]: 4.67

SMILES: C#C[C@]1(O)CC[C@H]2[C@@H]3CC[C@H]4C[C@@](O)(CN5CCN(Cc6cccc(OC)c6)CC5)CC[C@]4(C)[C@H]3CC[C@@]21C
- inhibition [2]: 20%
- inhibition [3]: inactive
- inhibition [4]: 44.5%
- logP [5]: 4.93

SMILES: COc1cccc(CN2CCN(C[C@@]3(O)CC[C@@]4(C)[C@@H](CC[C@@H]5[C@@H]4CC[C@]4(C)C(=O)CC[C@@H]54)C3)CC2)c1
- inhibition [2]: 14.7%
- IC50 [6]: 985 µM
- inhibition [3]: inactive
- inhibition [4]: 30%
- IC50 [7]: 710 µM
- Kin [1]: 13.8 to 32.7 µL/s/g
- Activity [8]: Non-Toxic
- logP [5]: 4.43

SMILES: C[C@]12CC[C@@H]3c4ccc(O)cc4CC[C@H]3[C@@H]1CC[C@@H]2O [ESTRADIOL]
- IC50 [6]: 770 µM
- IC50 [7]: 155 µM

SMILES: C[C@]12CC[C@](O)(CN3CCN(C(=O)c4ccc(C(=O)c5ccccc5)cc4)CC3)C[C@@H]1CC[C@@H]1[C@@H]2CC[C@]2(C)C(=O)CC[C@@H]12
- inhibition [2]: 8%
- inhibition [3]: inactive
- inhibition [4]: 58.8%
- logP [5]: 4.99

SMILES: Cc1cc(C)cc(C(=O)N2CCN(C[C@@]3(O)CC[C@@]4(C)[C@@H](CC[C@@H]5[C@@H]4CC[C@]4(C)C(=O)CC[C@@H]54)C3)CC2)c1
- inhibition [2]: 1.5%
- inhibition [3]: inactive
- logP [5]: 4.86

SMILES: CCN(C)S(=O)(=O)N1CCN(C[C@@]2(O)CC[C@@]3(C)[C@@H](CC[C@@H]4[C@@H]3CC[C@]3(C)C(=O)CC[C@@H]43)C2)CC1
- inhibition [2]: 0%
- inhibition [3]: inactive
- inhibition [4]: 10.2%
- logP [5]: 2.97

SMILES: C[C@]12CC[C@](O)(CN3CCN(C(=S)NCc4cccc(C(F)(F)F)c4)CC3)C[C@@H]1CC[C@@H]1[C@@H]2CC[C@]2(C)C(=O)CC[C@@H]12
- inhibition [2]: 34.2%
- inhibition [3]: inactive
- inhibition [4]: 8.5%
- logP [5]: 3.85

SMILES: COc1cccc(CN2CCN(C[C@@]3(O)CC[C@@]4(C)[C@@H](CC[C@@H]5[C@@H]4CC[C@]4(C)[C@@H](O)CC[C@@H]54)C3)CC2)c1
- inhibition [2]: 0%
- inhibition [3]: inactive
- inhibition [4]: 13.7%
- logP [5]: 4.67

SMILES: CC(=O)c1cccc(C(=O)N2CCN(C[C@@]3(O)CC[C@@]4(C)[C@@H](CC[C@@H]5[C@@H]4CC[C@]4(C)C(=O)CC[C@@H]54)C3)CC2)c1
- inhibition [2]: 5%
- inhibition [3]: inactive
- logP [5]: 3.85

SMILES: COc1cccc(CN2CCN(C[C@@]3(O)CC[C@@]4(C)[C@@H](CC[C@@H]5[C@@H]4CC[C@@]4(C)[C@H]5CC[C@]4(C)O)C3)CC2)c1
- inhibition [2]: 21.9%
- inhibition [3]: inactive
- inhibition [4]: 22.6%
- logP [5]: 5.06

SMILES: CN(C)S(=O)(=O)c1ccc(NC(=S)N2CCN(C[C@@]3(O)CC[C@@]4(C)[C@@H](CC[C@@H]5[C@@H]4CC[C@]4(C)C(=O)CC[C@@H]54)C3)CC2)cc1
- inhibition [2]: 13.3%
- inhibition [3]: inactive
- inhibition [4]: 0.3%
- logP [5]: 3.32

SMILES: COc1cccc(CN2CCN(C[C@@]3(O)CC[C@@]4(C)[C@@H](CC[C@@H]5[C@@H]4CC[C@]4(C)C(=O)C(C)(C)C[C@@H]54)C3)CC2)c1
- inhibition [2]: 11.1%
- inhibition [3]: inactive
- inhibition [4]: 24.6%
- logP [5]: 5.57

SMILES: COc1cccc(CN2CCN(C[C@@]3(O)CC[C@@]4(C)[C@@H](CC[C@@H]5[C@@H]4CC[C@@]4(C)[C@H]5CCC4(F)F)C3)CC2)c1
- inhibition [2]: 38.6%
- solubility [9]: Insoluble
- inhibition [3]: inactive
- inhibition [4]: 13.3%
- logP [5]: 5.57
